One data set has as its target T1, Endothelin-1 receptor (Rattus norvegicus, UniProt P26684).
T1 sequence (P26684 whole entry): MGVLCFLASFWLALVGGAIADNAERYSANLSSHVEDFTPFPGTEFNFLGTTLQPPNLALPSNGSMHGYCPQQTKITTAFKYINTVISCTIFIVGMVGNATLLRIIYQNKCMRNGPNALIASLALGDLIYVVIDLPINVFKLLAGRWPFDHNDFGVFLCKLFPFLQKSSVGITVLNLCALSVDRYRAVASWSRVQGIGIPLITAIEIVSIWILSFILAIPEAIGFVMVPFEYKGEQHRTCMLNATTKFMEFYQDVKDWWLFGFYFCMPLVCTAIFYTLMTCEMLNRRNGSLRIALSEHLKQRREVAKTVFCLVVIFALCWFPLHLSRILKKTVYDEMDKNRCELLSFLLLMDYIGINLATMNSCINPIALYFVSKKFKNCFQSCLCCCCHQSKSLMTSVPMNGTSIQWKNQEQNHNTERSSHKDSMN
Put plainly: Binding affinity towards endothelin A receptor in prolactin secreting rat pituitary cells using [125I]ET1 as radioligand. It is filed as cell-based, Pituitary gland cell. The method in brief: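 Membranes from rat MMQ pituitary cells (predominantly ETA), kept at 4 °C and stored in Tris/NaCl/MgCl2 buffer pH 7.4 with protease inhibitors. Bound ligand separated by vacuum filtration on glass fiber. Nonspecific binding defined with 1 μM ET-1.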

In data set [1] the target is T2, Endothelin receptor type B (Sus scrofa, UniProt P35463).
T2 sequence (P35463 whole entry): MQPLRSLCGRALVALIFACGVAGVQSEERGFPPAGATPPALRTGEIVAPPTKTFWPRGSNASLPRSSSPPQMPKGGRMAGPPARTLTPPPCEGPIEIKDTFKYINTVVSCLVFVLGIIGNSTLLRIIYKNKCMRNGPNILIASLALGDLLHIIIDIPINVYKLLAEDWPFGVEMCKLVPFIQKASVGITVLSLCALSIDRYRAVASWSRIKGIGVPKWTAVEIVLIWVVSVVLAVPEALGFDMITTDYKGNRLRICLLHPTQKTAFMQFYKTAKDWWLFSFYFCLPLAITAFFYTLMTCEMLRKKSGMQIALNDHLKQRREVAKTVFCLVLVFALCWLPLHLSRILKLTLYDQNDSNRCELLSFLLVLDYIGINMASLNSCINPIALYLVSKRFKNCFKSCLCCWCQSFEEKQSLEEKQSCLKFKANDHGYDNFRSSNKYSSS
Put plainly: Binding affinity towards endothelin B receptor in porcine cerebellar tissue using [125I]-ET-1 as radioligand. Summed up: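 Membranes from porcine cerebellar tissue (ETB), kept at 4 °C and stored in Tris/NaCl/MgCl2 buffer pH 7.4 with protease inhibitors. Bound and free separated by glass-fiber filtration. Nonspecific binding measured with 1 μM ET-1.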

Data set [2] in a line: Area under curve was determined in carotid blood of rat when administered intraduodenally. Also on record: concentration or dose not given beside the values.
Data set [3] is described as follows: Oral bioavailability in rat. It is filed as ADME, organism-based. As to conditions: in vivo. The method in brief:
(§1)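 Male Sprague–Dawley rats, n = 4 per group. Vehicle: ethanol:propylene glycol:D5W (20:30:50) with 1 mol equiv NaOH. Dosing: 5 mg/kg iv jugular bolus, or 10 mg/kg oral gavage. Tail-vein plasma sampled 0.1 (iv only) to 12 h and analyzed by HPLC after extraction. Trapezoidal AUC extrapolated to infinity. F from dose-corrected oral versus iv AUC.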

Data set [4] can be described thus: Time taken to decrease the plasma concentration to half of the maximum concentration when compound was administered intravenously in rats. It is filed as ADME, organism-based. As to conditions: rat, iv. The method in brief:
as §1

Data set [5] is described as follows: Area under curve was determined in portal blood of rat when administered intradermally. It is filed as ADME, organism-based. Conditions: in the assay text read “intraduodenally” for “intradermally”. Also on record: concentration or dose not given beside the values. The method in brief:
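Male Sprague–Dawley rats (~225 g), fasted overnight and anesthetized with inactin (100 mg/kg ip). Pylorus ligated; carotid and portal vein catheterized. Intraduodenal dose 10 mg/kg at t = 0. Portal blood drawn at 10, 30 and 60 min; drug measured by HPLC-UV at 226 nm against plasma standards (0.01–50 μg/mL). AUC calculated by trapezoidal rule.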

Data set [6] is described as follows: Maximum concentration of compound in plasma administered orally to rats. It is filed as ADME, organism-based. Also on record: route oral. Conditions: rat, po. The method in brief: as §1

The source of these data is ChEMBL document CHEMBL1130287, “Potent and selective non-benzodioxole-containing endothelin-A receptor antagonists” (J Med Chem, 1997).

Molecules are shown by their SMILES.

In general, IC50 refers to the midpoint of a concentration-inhibition curve. `CCCN(C)C(=O)CN1C[C@H](c2ccc3c(c2)OCCO3)[C@@H](C(=O)O)[C@@H]1c1ccc(OC)cc1`: the IC50 amounted to 130 nM at Endothelin-1 receptor and 35 µM in data set [1].

In the case of `CCCN(C)C(=O)CN1C[C@H](c2ccc3cc[nH]c3c2)[C@@H](C(=O)O)[C@@H]1c1ccc(OC)cc1`, the IC50 is 5100 nM on Endothelin-1 receptor and 35 µM in data set [1].

On to `CCCN(C)C(=O)CN1C[C@H](c2ccc(F)c(F)c2)[C@@H](C(=O)O)[C@@H]1c1ccc(OC)cc1`, for which the IC50 stood at 310 nM on Endothelin-1 receptor and 35 µM in data set [1].

`CCCN(C)C(=O)CN1C[C@H](c2ccc3ccccc3c2)[C@@H](C(=O)O)[C@@H]1c1ccc(OC)cc1`: the half-inhibitory concentration (IC50) at Endothelin-1 receptor is 2300 nM; in data set [1], 25 µM.

For the molecule `CCCN(C)C(=O)CN1C[C@H](c2ccc(OC)c(OC)c2)[C@@H](C(=O)O)[C@@H]1c1ccc(OC)cc1`, the 50% inhibitory concentration (IC50) was found to be 730 nM at Endothelin-1 receptor and 31 µM in data set [1].

As to `CCCCN(CCCC)C(=O)CN1C[C@H](c2ccc(F)cc2)[C@@H](C(=O)O)[C@@H]1c1ccc(OC)cc1`, the IC50 at Endothelin-1 receptor was 14 nM; in data set [1], 77 µM.

`CCCN(C)C(=O)CN1C[C@H](c2cccc3occc23)[C@@H](C(=O)O)[C@@H]1c1ccc(OC)cc1`: the IC50 in data set [1] stood at 34 µM.

As for `CCCCN(CCCC)C(=O)CN1C[C@H](c2cccc(F)c2)[C@@H](C(=O)O)[C@@H]1c1ccc(OC)cc1`, the figures for the IC50 (on Endothelin-1 receptor; in data set [1]) were 5 nM and 16 µM, respectively.

With `CCCCN(CCCC)C(=O)CN1C[C@H](c2cccnc2)[C@@H](C(=O)O)[C@@H]1c1ccc(OC)cc1`, the IC50 on Endothelin-1 receptor was 930 nM; in data set [1], above 100 µM.

On to `CCCCN(CCCC)C(=O)CN1C[C@H](c2ccc(OC)cc2)[C@@H](C(=O)O)[C@@H]1c1ccc(OC)cc1`, for which the results for the IC50 (at Endothelin-1 receptor; in data set [1]) were 1.3 nM and 4.1 µM, respectively.

By AUC is commonly meant the area under the concentration-time curve, a measure of exposure. For orientation: bioavailability means the share of a dose that reaches the circulation, judged against a reference dose that is usually intravenous. By half-life is commonly meant how long it takes for the measured level to halve. The term Cmax denotes the peak of the concentration-time curve. As for `CCCCN(CCCC)C(=O)CN1C[C@H](c2ccc3c(c2)OCC3)[C@@H](C(=O)O)[C@@H]1c1ccc(OC)cc1`, the IC50 came to 1 nM on Endothelin-1 receptor and 0.96 µM in data set [1]. Also, the AUC in data set [2] is 6170 ng·h/mL; in data set [5] it was 12200 ng·h/mL. The bioavailability in data set [3] is 68%. For the same molecule, the half-life in data set [4] is 282 min. Besides, in data set [6], the Cmax was determined as 4000 ng/mL.

Turning to `CCCN(C)C(=O)CN1C[C@H](c2ccc3c(c2)CCC3)[C@@H](C(=O)O)[C@@H]1c1ccc(OC)cc1`, the IC50 at Endothelin-1 receptor amounted to 310 nM; in data set [1] it was 11 µM.

Take `CCCCN(CCCC)C(=O)CN1C[C@H](c2ccc3occc3c2)[C@@H](C(=O)O)[C@@H]1c1ccc(OC)cc1`: the IC50 at Endothelin-1 receptor is 0.5 nM; in data set [1], 5.1 µM. The AUC is 2330 ng·h/mL in data set [2] and 4000 ng·h/mL in data set [5]. Also, in data set [3], the bioavailability is 39%. Besides, the half-life in data set [4] was 192 min. This molecule also showed a Cmax in data set [6] of 1600 ng/mL.

On to `CCCCN(CCCC)C(=O)CN1C[C@H](c2ccc3c(c2)OCO3)[C@@H](C(=O)O)[C@@H]1c1ccc(OC)cc1`, for which the AUC is 5830 ng·h/mL in data set [2] and 10700 ng·h/mL in data set [5]. The bioavailability in data set [3] was found to be 68%. This molecule showed a half-life in data set [4] of 210 min. For the same molecule, the Cmax in data set [6] came out at 3200 ng/mL.

With `CCCN(C)C(=O)CN1C[C@H](c2ccc3c(c2)CCO3)[C@@H](C(=O)O)[C@@H]1c1ccc(OC)cc1`, the half-inhibitory concentration (IC50) on Endothelin-1 receptor was determined as 130 nM; in data set [1] it was 19 µM.

For the molecule `CCCCN(CCCC)C(=O)CN1C[C@H](c2ccc3c(c2)CCC3)[C@@H](C(=O)O)[C@@H]1c1ccc(OC)cc1`, the half-inhibitory concentration (IC50) at Endothelin-1 receptor is 1.5 nM.

For the molecule `CCCN(C)C(=O)CN1C[C@H](c2ccc3ccoc3c2)[C@@H](C(=O)O)[C@@H]1c1ccc(OC)cc1`, the IC50 at Endothelin-1 receptor was 258 nM; in data set [1], 13 µM.

On Endothelin-1 receptor, `CCCN(C)C(=O)CN1C[C@H](c2cccc(OC)c2)[C@@H](C(=O)O)[C@@H]1c1ccc(OC)cc1` returned an IC50 of 1700 nM.

As for `CCCN(C)C(=O)CN1C[C@H](c2ccc(OC)cc2OC)[C@@H](C(=O)O)[C@@H]1c1ccc(OC)cc1`, the IC50 worked out at 407 nM on Endothelin-1 receptor and 72 µM in data set [1].

For the molecule `CCCN(C)C(=O)CN1C[C@H](c2ccc(OC)cc2)[C@@H](C(=O)O)[C@@H]1c1ccc(OC)cc1`, the IC50 on Endothelin-1 receptor was 176 nM; in data set [1], 16 µM.

Take `CCCCN(CCCC)C(=O)CN1C[C@H](c2ccc(OC)cc2OC)[C@@H](C(=O)O)[C@@H]1c1ccc(OC)cc1`: the 50% inhibitory concentration (IC50) at Endothelin-1 receptor turned out to be 3.7 nM; in data set [1], 48 µM.

`CCCCN(CCCC)C(=O)CN1C[C@H](c2ccc3c(c2)OCCO3)[C@@H](C(=O)O)[C@@H]1c1ccc(OC)cc1` came in with an IC50 on Endothelin-1 receptor of 0.8 nM.

In the case of `CCCCN(CCCC)C(=O)CN1C[C@H](c2ccc(F)c(F)c2)[C@@H](C(=O)O)[C@@H]1c1ccc(OC)cc1`, the IC50 amounted to 1.5 nM at Endothelin-1 receptor and 17 µM in data set [1].

With `CCCCN(CCCC)C(=O)CN1C[C@H](c2cccc3occc23)[C@@H](C(=O)O)[C@@H]1c1ccc(OC)cc1`, the IC50 at Endothelin-1 receptor came out at 2 nM; in data set [1], 11 µM.

`CCCCN(CCCC)C(=O)CN1C[C@H](c2ccc3c(c2)CCO3)[C@@H](C(=O)O)[C@@H]1c1ccc(OC)cc1`: the IC50 on Endothelin-1 receptor was 0.6 nM; in data set [1], 2.6 µM. Also, the values for the AUC in data set [2] and in data set [5] were 3000 ng·h/mL and 8830 ng·h/mL, respectively. In data set [3], this molecule yielded a bioavailability of 33%. In data set [4], this molecule showed a half-life of 66 min. In data set [6], this molecule returned a Cmax of 1500 ng/mL.

`CCCN(C)C(=O)CN1C[C@H](c2ccc3c(c2)OCC3)[C@@H](C(=O)O)[C@@H]1c1ccc(OC)cc1`: the figures for the IC50 (at Endothelin-1 receptor; in data set [1]) were 137 nM and 6.4 µM, respectively.

`CCCN(C)C(=O)CN1C[C@H](c2ccccc2)[C@@H](C(=O)O)[C@@H]1c1ccc(OC)cc1` gave an IC50 in data set [1] above 100 µM.

As to `CCCN(C)C(=O)CN1C[C@H](c2cccc3ccccc23)[C@@H](C(=O)O)[C@@H]1c1ccc(OC)cc1`, the IC50 turned out to be 2300 nM on Endothelin-1 receptor and 32 µM in data set [1].

`CCCCN(CCCC)C(=O)CN1C[C@H](c2ccc3ccoc3c2)[C@@H](C(=O)O)[C@@H]1c1ccc(OC)cc1`: the IC50 was 0.7 nM at Endothelin-1 receptor and 5 µM in data set [1]. Besides, the AUC was 6170 ng·h/mL in data set [2] and 9000 ng·h/mL in data set [5]. The bioavailability in data set [3] amounted to 38%. In data set [4], this molecule showed a half-life of 282 min. In data set [6], this molecule showed a Cmax of 4700 ng/mL.
